Test results taken from ChEMBL document CHEMBL5678799 (Biochem J, 2009).
One block for each molecule: values may come before it. Activity calls are given as the source filed them. The calls are words filed in the database; no cut-off is given here.

Tests used:
[1] = target: T1, Mitogen-activated protein kinase; ERK1/ERK2 (Homo sapiens) (UniProt P27361+P28482); test: Inhibition of ERK1/2 in serum starved/PMA-stimulated HEK293 cells assessed as reduction in RSK activity at 200 nM using crosstide as substrate incubated for 30 mins in presence of [32P]-ATP by liquid-scintillation counting method; format: cell-based
T1 sequence (P27361 whole entry, looked up): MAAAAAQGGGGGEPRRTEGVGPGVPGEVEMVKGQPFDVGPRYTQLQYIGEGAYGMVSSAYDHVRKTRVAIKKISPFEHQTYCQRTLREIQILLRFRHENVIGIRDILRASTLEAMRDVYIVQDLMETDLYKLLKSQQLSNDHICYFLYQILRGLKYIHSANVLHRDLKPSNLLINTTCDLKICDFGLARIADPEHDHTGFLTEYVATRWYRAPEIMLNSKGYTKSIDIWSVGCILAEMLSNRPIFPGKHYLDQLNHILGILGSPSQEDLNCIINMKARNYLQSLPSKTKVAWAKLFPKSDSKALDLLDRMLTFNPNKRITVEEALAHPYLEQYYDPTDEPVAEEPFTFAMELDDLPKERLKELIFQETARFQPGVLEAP
T1 sequence (P28482 whole entry, looked up): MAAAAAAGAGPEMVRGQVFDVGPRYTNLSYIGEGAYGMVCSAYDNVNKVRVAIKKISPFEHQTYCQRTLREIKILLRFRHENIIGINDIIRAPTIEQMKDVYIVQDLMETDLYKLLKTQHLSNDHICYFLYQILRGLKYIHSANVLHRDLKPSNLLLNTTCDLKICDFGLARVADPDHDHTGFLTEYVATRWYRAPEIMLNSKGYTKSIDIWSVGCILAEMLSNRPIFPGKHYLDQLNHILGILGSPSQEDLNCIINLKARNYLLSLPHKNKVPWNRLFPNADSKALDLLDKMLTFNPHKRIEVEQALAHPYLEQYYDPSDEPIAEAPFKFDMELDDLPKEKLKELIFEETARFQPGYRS

[2] = target: T1, Mitogen-activated protein kinase; ERK1/ERK2 (Homo sapiens); test: Inhibition of ERK1/2 in serum starved/PMA-stimulated HEK293 cells assessed as reduction in RSK phosphorylation at S227 residues at 200 nM incubated for 30 mins by immunoblot analysis; format: cell-based
[3] = target: T1, Mitogen-activated protein kinase; ERK1/ERK2 (Homo sapiens); test: Inhibition of ERK1/2 in serum starved/PMA-stimulated HEK293 cells assessed as reduction in ERK1/2 phosphorylation at T202/Y204 residues at 200 nM incubated for 30 mins by immunoblot analysis; format: cell-based
[4] = target: T1, Mitogen-activated protein kinase; ERK1/ERK2 (Homo sapiens); test: Inhibition of ERK1/2 in serum starved/PMA-stimulated HEK293 cells assessed as reduction in RSK phosphorylation at S380 residues at 200 nM incubated for 30 mins by immunoblot analysis; format: cell-based
[5] = target: T1, Mitogen-activated protein kinase; ERK1/ERK2 (Homo sapiens); test: Inhibition of ERK1/2 in serum starved/PMA-stimulated HEK293 cells assessed as reduction in RSK phosphorylation at T573 residues at 200 nM incubated for 30 mins by immunoblot analysis; format: cell-based
[6] = tested on: HEK293; test: Inhibition of PI3K in IGF1-stimulated HEK293 cells assessed as reduction in IGF1-stimulated PtdIns(3,4,5)P3 production at 2 uM pre incubated for 30 mins followed by IGF1-stimulation for 10 mins; format: cell-based; conditions: Homo sapiens
[7] = tested on: HeLa; test: Inhibition of PI3K/mTOR in human HeLa cells assessed as reduction in NDRG1 phosphorylation incubated ay 1 uM for 30 mins by immunoblot analysis; format: cell-based
In short: (§1)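 HeLa cells or wild-type/knockout MEFs cultured in 10% serum and treated 30 min with inhibitor. Lysed in Tris lysis buffer and extracts immunoblotted with an antibody to NDRG1 phosphorylated at Thr346/356/366. Three experiments.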

[8] = tested on: HEK293; test: Inhibition of PI3K in serum starved HEK293 cells expressing GST-tagged-AKT1 S473D mutant assessed as reduction in IGF1-stimulated AKT1 phosphorylation at Thr308 residue at 1 uM incubated for 20 mins by immunoblot analysis; format: cell-based; conditions: Homo sapiens
In short: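 HEK-293 cells transfected with wild-type or S473D GST–Akt1. At 24 h, serum-starved 16 h, pretreated 30 min with inhibitor, then stimulated with IGF-1 for 20 min. Lysates immunoblotted for Thr308 phosphorylation. Three separate experiments.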

[9] = tested on: MEF; test: Inhibition of PI3K in serum starved MEF cells assessed as reduction IGF1-stimulated AKT phosphorylation at Thr308 residue at 1 uM incubated for 20 mins by immunoblot analysis; format: cell-based; conditions: Mus musculus
In short: (§2)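 Wild-type, Rictor-, mLST8- or Sin1-knockout MEFs serum-deprived, pretreated 30 min with inhibitor, then stimulated with IGF-1 for 20 min. Lysates immunoblotted for Akt Thr308 phosphorylation. Three independent experiments.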

[10] = tested on: MEF; test: Inhibition of PI3K in serum starved Rictor knockout MEF cells assessed as reduction IGF1-stimulated AKT phosphorylation at Thr308 residue at 1 uM incubated for 20 mins by immunoblot analysis; format: cell-based; conditions: Mus musculus; in short: as §2
[11] = tested on: MEF; test: Inhibition of PI3K in serum starved mLST8 knockout MEF cells assessed as reduction IGF1-stimulated AKT phosphorylation at Thr308 residue at 1 uM incubated for 20 mins by immunoblot analysis; format: cell-based; conditions: Mus musculus; in short: as §2
[12] = tested on: MEF; test: Inhibition of PI3K in serum starved sin1 knockout MEF cells assessed as reduction IGF1-stimulated AKT phosphorylation at Thr308 residue at 1 uM incubated for 20 mins by immunoblot analysis; format: cell-based; conditions: Mus musculus; in short: as §2
[13] = tested on: MEF; test: Inhibition of PI3K/mTOR in MEF cells assessed as reduction in NDRG1 phosphorylation incubated ay 1 uM for 30 mins by immunoblot analysis; format: cell-based; conditions: Mus musculus; in short: as §1
[14] = tested on: MEF; test: Induction of cell cycle arrest in MEF cells assessed as accumulation at G2 phase at 100 nM incubated for 1 to 3 days by propidium iodide staining based flow cytometric analysis (reference value: 15.4 +/- 2.04%); format: toxicity; conditions: mouse, 0.1 µM, time 1-3 day
[15] = tested on: MEF; test: Induction of cell cycle arrest in MEF cells assessed as accumulation at S phase at 100 nM incubated for 1 to 3 days by propidium iodide staining based flow cytometric analysis (reference value: 61.5 +/- 0.78%); format: toxicity; conditions: mouse, 0.1 µM, time 1-3 day
[16] = tested on: MEF; test: Induction of cell cycle arrest in MEF cells assessed as accumulation at G1 phase at 100 nM incubated for 1 to 3 days by propidium iodide staining based flow cytometric analysis (reference value: 21.4 +/- 1.7%); format: toxicity; conditions: mouse, 0.1 µM, time 1-3 day
[17] = tested on: MEF; test: Induction of cell cycle arrest in mLST8 knockout MEF cells assessed as accumulation at G2 phase at 100 nM incubated for 1 to 3 days by propidium iodide staining based flow cytometric analysis (reference value: 14.1 +/- 0.69%); format: toxicity; conditions: mouse, 0.1 µM, time 1-3 day
[18] = tested on: MEF; test: Induction of cell cycle arrest in mLST8 knockout MEF cells assessed as accumulation at S phase at 100 nM incubated for 1 to 3 days by propidium iodide staining based flow cytometric analysis (reference value: 59.7 +/- 0.49%); format: toxicity; conditions: mouse, 0.1 µM, time 1-3 day
[19] = tested on: MEF; test: Induction of cell cycle arrest in mLST8 knockout MEF cells assessed as accumulation at G1 phase at 100 nM incubated for 1 to 3 days by propidium iodide staining based flow cytometric analysis (reference value: 22.2 +/- 0.59%); format: toxicity; conditions: mouse, 0.1 µM, time 1-3 day
[20] = target: Serine/threonine-protein kinase mTOR (Homo sapiens) (UniProt P42345); conditions: HeLa, dose 100.0 nM, time 30.0 min
[21] = target: Serine/threonine-protein kinase mTOR (Mus musculus) (UniProt Q9JLN9); conditions: MEF, dose 100.0 nM, time 30.0 min
[22] = target: Serine/threonine-protein kinase mTOR (Mus musculus) (UniProt Q9JLN9); conditions: MEF, dose 100.0 nM, time 30.0 min; remark: listed apart in the source
[23] = target: Serine/threonine-protein kinase mTOR (Mus musculus) (UniProt Q9JLN9); conditions: MEF, dose 100.0 nM, time 30.0 min; remark: listed apart in the source
[24] = target: Serine/threonine-protein kinase mTOR (Mus musculus) (UniProt Q9JLN9); conditions: MEF, dose 100.0 nM, time 30.0 min; remark: listed apart in the source
[25] = target: Serine/threonine-protein kinase mTOR (Mus musculus) (UniProt Q9JLN9); conditions: MEF, dose 100.0 nM, time 30.0 min; remark: listed apart in the source
[26] = target: Serine/threonine-protein kinase mTOR (Homo sapiens) (UniProt P42345); conditions: HEK293, dose 100.0 nM, time 30.0 min
[27] = target: Serine/threonine-protein kinase mTOR (Homo sapiens) (UniProt P42345); conditions: HEK293, dose 100.0 nM, time 30.0 min; remark: listed apart in the source

inhibition [1]: Active
inhibition [2]: Active
inhibition [3]: Active
inhibition [4]: Active
inhibition [5]: Active
SMILES: O=C(NOCC(O)CO)c1ccc(F)c(F)c1Nc1ccc(I)cc1Cl (configuration not stated)

SMILES: Oc1cccc(-c2nc(N3CCOCC3)c3oc4ncccc4c3n2)c1
inhibition [6]: Active
inhibition [7]: Active
inhibition [8]: Active
inhibition [9]: Active
inhibition [10]: Active
inhibition [11]: Active
inhibition [12]: Active
inhibition [13]: Active

inhibition [20]: inactive
inhibition [21]: inactive
inhibition [22]: Active
inhibition [23]: Active
inhibition [24]: Active
inhibition [25]: Active
inhibition [26]: Active
inhibition [27]: Active
SMILES: CO[C@H]1C[C@@H]2CC[C@@H](C)[C@@](O)(O2)C(=O)C(=O)N2CCCC[C@H]2C(=O)O[C@H]([C@H](C)C[C@@H]2CC[C@@H](O)[C@H](OC)C2)CC(=O)[C@H](C)/C=C(\C)[C@@H](O)[C@@H](OC)C(=O)[C@H](C)C[C@H](C)/C=C/C=C/C=C/1C [SIROLIMUS]
Activity [14]: 11.2%
Activity [15]: 56.7%
Activity [16]: 29.8%
Activity [17]: 14.4%
Activity [18]: 46.5%
Activity [19]: 35.8%
